# Laboratory results from ChEMBL document CHEMBL3632581, “Dimers of Melampomagnolide B Exhibit Potent Anticancer Activity against Hematological and Solid Tumor Cells” (J Med Chem, 2015).
# Tests used:
# DU-145 = test: Cytotoxicity against human DU145 cells after 48 hrs by SRB assay; format: functional; conditions: DU-145, 48 h
# Procedure, shortened: (§1)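 NCI-60 five-dose screen at 10−8 to 10−4 M. Cells were plated at 5,000–40,000/well in RPMI 1640 with 5% FBS and 2 mM L-glutamine, then preincubated 24 h, and time-zero plates were TCA-fixed. Compound was added from DMSO stocks and exposed 48 h at 37 °C. Cells were TCA-fixed, SRB-stained, and read at 515 nm. LC50 is the concentration halving the cell population through cell death.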
# [1] = Antileukemic activity against human AML03 cells after 24 hrs by annexin V/7-AAD staining-based flow cytometric analysis; format: functional, cell-based
# Procedure, shortened: (§2)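 Primary AML specimens from consenting donors, isolated by Ficoll-Paque gradient and sometimes cryopreserved. Cells were held 1 h in serum-free IMDM with 20% BIT 9500, LDL and β-mercaptoethanol before drug (DMSO stock diluted in PBS, ≤0.5% DMSO final). Exposure was 24 h over 0.5-10 μM. Annexin V/7-AAD double-negative cells, normalized to vehicle, gave the EC50. Run in triplicate.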
# UO-31 = test: Cytotoxicity against human UO31 cells after 48 hrs by SRB assay; format: functional; conditions: UO-31, 48 h
# Procedure, shortened: (§3)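 NCI-60 screen: cells grown in RPMI 1640 with 5% FBS and 2 mM L-glutamine, plated at 5,000–40,000 cells/well by doubling time, and preincubated 24 h at 37 °C before drug. Drug was diluted from DMSO stock and given at five concentrations, 10−4 to 10−8 M, for 48 h. Cells fixed with cold TCA, SRB stained, OD read at 515 nm against time-zero and vehicle plates. LC50 taken as the concentration that halves cell population through cell death.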
# LOX IMVI = test: Cytotoxicity against human LOXIMVI cells after 48 hrs by SRB assay; format: functional; procedure, shortened: as §1
# 786-0 = test: Cytotoxicity against human 786-0 cells after 48 hrs by SRB assay; format: functional; conditions: 786-0, 48 h; procedure, shortened: as §1
# OVCAR-4 = test: Cytotoxicity against human OVCAR4 cells after 48 hrs by SRB assay; format: functional; conditions: OVCAR-4, 48 h; procedure, shortened: as §1
# NCI-H522 = test: Cytotoxicity against human NCI-H522 cells after 48 hrs by SRB assay; format: functional; conditions: NCI-H522, 48 h; procedure, shortened: as §1
# SNB-75 = test: Cytotoxicity against human SNB75 cells after 48 hrs by SRB assay; format: functional; conditions: SNB-75, 48 h; procedure, shortened: as §1
# U-251 = test: Cytotoxicity against human U251 cells after 48 hrs by SRB assay; format: functional; conditions: U-251, 48 h; procedure, shortened: as §3
# SK-MEL-5 = test: Cytotoxicity against human SK-MEL-5 cells after 48 hrs by SRB assay; format: functional; conditions: SK-MEL-5, 48 h; procedure, shortened: as §1
# M14 = test: Cytotoxicity against human M14 cells after 48 hrs by SRB assay; format: functional; conditions: M14, 48 h; procedure, shortened: as §1
# SK-MEL-2 = test: Cytotoxicity against human SK-MEL-2 cells after 48 hrs by SRB assay; format: functional; conditions: SK-MEL-2, 48 h; procedure, shortened: as §1
# HOP-62 = test: Cytotoxicity against human HOP62 cells after 48 hrs by SRB assay; format: functional; conditions: HOP-62, 48 h; procedure, shortened: as §1
# [2] = Antileukemic activity against human AML04 cells after 24 hrs by annexin V/7-AAD staining-based flow cytometric analysis; format: functional, cell-based; procedure, shortened: as §2
# K562 = test: Cytotoxicity against human K562 cells after 48 hrs by SRB assay; format: functional; conditions: K562, 48 h; procedure, shortened: as §1
# SK-OV-3 = test: Cytotoxicity against human SKOV3 cells after 48 hrs by SRB assay; format: functional; conditions: SK-OV-3, 48 h; procedure, shortened: as §1
# UACC-62 = test: Cytotoxicity against human UACC62 cells after 48 hrs by SRB assay; format: functional; conditions: UACC-62, 48 h; procedure, shortened: as §3
# HCC 2998 = test: Cytotoxicity against human HCC2998 cells after 48 hrs by SRB assay; format: functional; conditions: HCC 2998, 48 h; procedure, shortened: as §1
# SW-620 = test: Cytotoxicity against human SW620 cells after 48 hrs by SRB assay; format: functional; conditions: SW-620, 48 h; procedure, shortened: as §3
# BT-549 = test: Cytotoxicity against human BT549 cells after 48 hrs by SRB assay; format: functional; conditions: BT-549, 48 h; procedure, shortened: as §1
# T47D = test: Cytotoxicity against human T47D cells after 48 hrs by SRB assay; format: functional; procedure, shortened: as §3
# [3] = Cytotoxicity against human Hs 578T cells after 48 hrs by SRB assay; format: functional; procedure, shortened: as §1
# [4] = Antileukemic activity against human AML02 cells after 24 hrs by annexin V/7-AAD staining-based flow cytometric analysis; format: functional, cell-based; procedure, shortened: as §2
# [5] = Antileukemic activity against human AML05 cells after 24 hrs by annexin V/7-AAD staining-based flow cytometric analysis; format: functional, cell-based; procedure, shortened: as §2
# PC-3 = test: Cytotoxicity against human PC3 cells after 48 hrs by SRB assay; format: functional; conditions: PC-3, 48 h; procedure, shortened: as §1
# HCT-15 = test: Cytotoxicity against human HCT15 cells after 48 hrs by SRB assay; format: functional; conditions: HCT-15, 48 h; procedure, shortened: as §1
# RXF 393 = test: Cytotoxicity against human RXF393 cells after 48 hrs by SRB assay; format: functional; conditions: RXF 393, 48 h; procedure, shortened: as §1
# OVCAR-8 = test: Cytotoxicity against human OVCAR8 cells after 48 hrs by SRB assay; format: functional; conditions: OVCAR-8, 48 h; procedure, shortened: as §1
# OVCAR-3 = test: Cytotoxicity against human OVCAR3 cells after 48 hrs by SRB assay; format: functional; conditions: OVCAR-3, 48 h; procedure, shortened: as §1
# [6] = Cytotoxicity against hematopoietic progenitor cells isolated from human umbilical cord blood by annexin V staining-based flow cytometric analysis; format: cell-based
# Procedure, shortened: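 Cord-blood mononuclear cells from Ficoll-Paque were plated in serum-free medium, with drug from a DMSO stock (≤0.5% DMSO final). Cells were stained for CD34, CD45 and annexin V. The non-apoptotic fraction (annexin V-negative within the CD34+CD45dim compartment) was normalized to vehicle, and EC50 was fitted where possible. Triplicate.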
# MDA-MB-468 = test: Cytotoxicity against human MDA-MB-468 cells after 48 hrs by SRB assay; format: functional; conditions: MDA-MB-468, 48 h; procedure, shortened: as §1
# NCI-H23 = test: Cytotoxicity against human NCI-H23 cells after 48 hrs by SRB assay; format: functional; conditions: NCI-H23, 48 h; procedure, shortened: as §1
# RPMI-8226 = test: Cytotoxicity against human RPMI8226 cells after 48 hrs by SRB assay; format: functional; conditions: RPMI-8226, 48 h; procedure, shortened: as §1
# [7] = read-out: LC50 (the source's name)
structure (smiles),measurement,setting,value
C=C1C(=O)O[C@H]2[C@H]1CC/C(COC(=O)NCCCCNC(=O)OC/C1=C/CC[C@@]3(C)O[C@H]3[C@H]3OC(=O)C(=C)[C@@H]3CC1)=C\CC[C@@]1(C)O[C@@H]21,GI50,DU-145,3.21 µM
same,LC50 (concentration killing half the cells),DU-145,33.8 µM
same,EC50,[1],7.3 µM
same,GI50,UO-31,7.61 µM
same,CC50,UO-31; [7],47.7 µM
same,GI50,LOX IMVI,510 nM
same,CC50,LOX IMVI; [7],5.15 µM
same,GI50,786-0,1990 nM
same,CC50,786-0; [7],9.11 µM
same,GI50,OVCAR-4,1770 nM
same,CC50,OVCAR-4; [7],30.5 µM
same,GI50,NCI-H522,160 nM
same,CC50,NCI-H522; [7],840 nM
same,GI50,SNB-75,2190 nM
same,CC50,SNB-75; [7],66.3 µM
same,GI50,U-251,2940 nM
same,CC50,U-251; [7],33.3 µM
same,GI50,SK-MEL-5,3.33 µM
same,CC50,SK-MEL-5; [7],41.4 µM
same,GI50,M14,1970 nM
same,CC50,M14; [7],16.3 µM
same,GI50,SK-MEL-2,1770 nM
same,CC50,SK-MEL-2; [7],29.3 µM
same,GI50,HOP-62,3.84 µM
same,CC50,HOP-62; [7],46.1 µM
same,EC50,[2],4.2 µM
same,GI50,K562,660 nM
same,CC50,K562; [7],> 100 µM
same,GI50,SK-OV-3,12.7 µM
same,CC50,SK-OV-3; [7],50.4 µM
same,GI50,UACC-62,750 nM
same,CC50,UACC-62; [7],7.06 µM
same,GI50,HCC 2998,2350 nM
same,CC50,HCC 2998; [7],9.73 µM
same,GI50,SW-620,580 nM
same,CC50,SW-620; [7],5.56 µM
same,GI50,BT-549,1600 nM
same,LC50,BT-549,8.23 µM
same,GI50,T47D,1510 nM
same,CC50,T47D; [7],> 100 µM
same,GI50,[3],2540 nM
same,CC50,[3]; [7],> 100 µM
same,EC50,[4],2000 nM
same,EC50,[5],2000 nM
same,GI50,PC-3,2550 nM
same,LC50 (concentration killing half the cell population),PC-3,30.5 µM
same,GI50,HCT-15,5.61 µM
same,CC50,HCT-15; [7],56.3 µM
same,GI50,RXF 393,1440 nM
same,CC50,RXF 393; [7],7.84 µM
same,GI50,OVCAR-8,2180 nM
same,CC50,OVCAR-8; [7],40.2 µM
same,GI50,OVCAR-3,690 nM
same,CC50,OVCAR-3; [7],4.76 µM
same,EC50,[6],> 10 µM
same,GI50,MDA-MB-468,420 nM
same,LC50,MDA-MB-468,7.76 µM
same,GI50,NCI-H23,2180 nM
same,CC50,NCI-H23; [7],30.4 µM
same,GI50,RPMI-8226,540 nM
same,CC50,RPMI-8226; [7],> 100 µM
